Test results as given in ChEMBL document CHEMBL4513216, “Probing the Open Global Health Chemical Diversity Library for Multistage-Active Starting Points for Next-Generation Antimalarials” (ACS Infect Dis, 2020).

Assay: Toxicity liver stage against HepG2, at 10uM
Assay type: cell-based
Set-up: test concentration 10 uM, cell line HepG2-A16-CD81EGFP
Details: human, HepG2-A16-CD81EGFP cells; read-out: INHIBITION
How it was run: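 Uninfected HepG2-A16-CD81EGFP cells, 3 × 10^3 per well, 1536-well, plated on prespotted compound at 10 μM final, parasite-free screening media added to match infected plates; puromycin 10 μM positive, DMSO 0.5% negative; run in parallel with 48 h PbLuc assay at 37 °C, 5% CO2; viability by CellTiter-Glo luminescence, normalized to controls.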

SMILES	cytotoxicity at 10 µM
COC(C(=O)NC1CC1)c1ccccc1 (configuration not stated)	-3.73%
CCOC(=O)c1cnn(-c2cc(Oc3ccccc3C)ncn2)c1N	15.8%
COCCOc1ccc(NC(=O)N(CCO)C2CC2)cn1	-2.77%
CC(C)(C)CN1CCN2C(=O)N(C3CCCCC3)C[C@H]2C1	4.91%
CC1CCN(c2cc(-n3cnc(C(=O)N4CCSCC4)c3)ncn2)CC1	0.668%
CC(C)N1[C@H](CN2CCCC2)C[C@@H]2CN(Cc3cnn(C)c3)CC[C@@H]21	-147%
CS(=O)(=O)N1CCOC2(CCCN(c3ncc(F)cn3)C2)C1 (configuration not stated)	5.98%
CN(C)CCNC(=O)c1cc(-c2cnc(N(C)C)nc2)cn1CC1CC1	-5.81%
O=C(C1CCOCC1)N1CCO[C@H]2[C@H](OCC3CC3)CC[C@@H]21	2.61%
Cc1nc(N2CCOCC2)nc2c1CCN(C(=O)C1CCCCC1)CC2	-0.152%
O=C1CCCN1CC1CN(C(=O)CC2CCCC2)Cc2nccn2C1 (configuration not stated)	1.47%
CNC(=O)c1cc2c(nc1NCC1CC1)CCN(S(=O)(=O)C1CC1)CC2	-13.3%
Cc1ccccc1N1CC(c2nnc(N)s2)CC1=O (configuration not stated)	-0.411%
Cc1ccc(Cn2ccc(NS(C)(=O)=O)n2)cc1	-12.2%
CC(=O)Nc1ccc(S(=O)(=O)N2CCOC(Cn3ccnc3)C2)cc1 (configuration not stated)	0.166%
CCn1nc(C)c(CN(CCCN(C)C)Cc2ccccn2)c1C	1.62%
CC(C)NC(=O)C1CCc2nnc(CNC(=O)C3CC3)n21 (configuration not stated)	4.9%
COCC(=O)Nc1ccnc(OCCN(C)C)c1	-7.67%
N#CCCCS(=O)(=O)NC(=O)c1ccccc1F	0.749%
CC(NC(=O)N1CCNC(=O)CC1)c1c(F)cccc1Cl (configuration not stated)	-1.66%
CN(CC(C)(CO)CO)C(=O)Nc1cc(F)cc(Cl)c1	-0.19%

SMILES	cytotoxicity at 10 µM
CC(=O)N(C)C(c1cccnc1)c1ccc(F)c(F)c1 (configuration not stated)	-7.69%
CCOc1nnc(CN2CCC(c3nc4ccccc4[nH]3)CC2)s1	-1.36%
N#Cc1c(CN2CCCC2Cn2cncn2)cn2ccccc12 (configuration not stated)	-2.49%
COCCCN(Cc1ccncc1)c1ncc(C#N)cc1Cl	4.98%
CCn1cc(NC(=O)NCCN2CCCc3ccccc32)cn1	2.96%
Cc1noc(C)c1C(=O)NCC1CCCCN1Cc1ccccc1 (configuration not stated)	-4.4%
CCCn1cc(C(=O)NCCCC(N)=O)c2ccccc21	6.13%
COC(=O)C1CCN(C(=O)Cn2ccc(-c3ccc(F)cc3)n2)CC1	-5.31%
CCc1[nH]ncc1C(=O)N1CCN(c2nc(C)cc(OC)n2)CC1	3.51%
CN1N=C(C(=O)N2CCN(c3ncccn3)CC2)CCC1=O	3.62%
CC(C)CC(NC(=O)c1cccc(F)c1F)C(=O)Nc1cc[nH]n1 (configuration not stated)	-7.82%
COC(=O)C(C)N(Cc1cc(=O)n(C)c(=O)n1C)C1CC1 (configuration not stated)	-0.719%
CC(C)(C)S(=O)(=O)CCNC(=O)c1ccc2ccccc2c1	0.995%
CCC(CNC(=O)NCc1cc[nH]n1)N1CCCC1 (configuration not stated)	-3.65%
CCC(C)C(=O)NCc1cc(Br)c(OC)c(OC)c1 (configuration not stated)	2.42%
CN(CC(=O)Nc1cc(CC2CCCCC2)n[nH]1)S(C)(=O)=O	3.44%
CC(C)(C(=O)NCC(=O)N1CCCC1)c1ccccc1F	2.66%
CN(C)C(=O)CN1CCN(c2ccnc3c(F)ccc(F)c23)CC1	4.44%
CCC(NC(=O)Nc1cc(F)c(OC)c(F)c1)c1noc(C)n1 (configuration not stated)	-0.177%
Cc1cc(C)n(C2CN(CCc3ccncc3)C2)n1	-1.12%
CC(C)Oc1ccccc1CNC(=O)c1[nH]ncc1Br	17.5%

SMILES	cytotoxicity at 10 µM
Cc1cc(C(=O)N(CC(C)C)CC(O)c2ccc(F)cc2)[nH]n1 (configuration not stated)	-10.2%
CC(C)CCC(C)NC(=O)c1ccc(OCC(N)=O)cc1 (configuration not stated)	-3.59%
Cc1cc(CNC(=O)C2CCCCN2C(=O)OC(C)(C)C)no1 (configuration not stated)	4.91%
O=C1CN(Cc2nnc(-c3ccccc3Br)o2)CCN1	9.35%
CN(Cc1ccc(Cl)c(Cl)c1)C(=O)CNC(N)=O	-8.87%
CNC(=O)CCNC(=O)c1cccc(Cn2nc(C)cc2C)c1	-16.6%
O=C(CSC(F)(F)F)N1CCC2(CCCN(C3CCOCC3)C2=O)C1 (configuration not stated)	-128%
CCN1CCN(S(=O)(=O)N2CCCC2)[C@H]2CS(=O)(=O)C[C@H]21	-4.14%
COCc1nc(CN2CC(Cc3ccccc3)CC2=O)no1 (configuration not stated)	-12.8%
CCc1cnc(C)nc1N1CCN(Cc2ccc(-c3cc[nH]n3)o2)CC1	-0.898%
CCN1CCc2[nH]cnc2C12CCN(c1ncc(C(=O)O)cc1Cl)CC2	1.46%
CS(=O)(=O)N1CCC2(CCCN(CCCc3ccccc3)C2=O)C1 (configuration not stated)	2.46%
COc1cc(N2C[C@@H](C)[C@](O)(C3CC3)C2)nc(N)n1	0.929%
CC(C)NC1CCCc2nc(-c3ccccc3)ncc21 (configuration not stated)	16.1%
O=C(C1CCOC1)N1CCC(Cn2cc(-c3ccsc3)nn2)CC1 (configuration not stated)	-0.039%
CCC(CO)N(Cc1cccs1)C(=O)CSC (configuration not stated)	4.78%
CN(C)CCN1CC(C(=O)N2CCC(c3nccn3C)CC2)CC1=O (configuration not stated)	-7.2%
COc1ccc(NC(=O)CCN2CC=C(c3cnn(C)c3)CC2)cc1Cl	6.64%
N#Cc1ccc(F)c(CN2CCCCC2Cn2cccn2)c1 (configuration not stated)	-0.674%
O=C(CCc1ccco1)N1CCC(Nc2cccnn2)CC1	-20.3%
CCN(CC)C(=O)Cn1ccc2cc(NC(C)=O)ccc21	-10.2%

SMILES	cytotoxicity at 10 µM
Cc1ncc(CN2CCCN(Cc3noc(C4CC4)n3)CC2)s1	-8.57%
CC(=O)N(Cc1ncc(C)o1)C1CCN(CCc2cnn(C)c2)C1 (configuration not stated)	0.742%
Cc1nnc(NC(=O)CN2CCCC2c2noc(C(C)C)n2)s1 (configuration not stated)	-9.05%
CCN1CCC(NC(=O)CN2CCCCC2Cn2cncn2)CC1 (configuration not stated)	3.27%
OC(CN1CCC(CNCc2ccccn2)CC1)c1ccccc1 (configuration not stated)	-2.15%
COc1ccccc1C(=O)N1CCN(C(=O)Cc2ccccn2)CC1	-7.57%
CS(=O)(=O)N1CCC(NC(=O)COc2cccc(Cl)c2)CC1	-5.59%
Cc1cc(CN2CCN(C(=O)c3sccc3C3CC3)CC2)no1	-10%
CS(=O)(=O)N1CCN(CC(O)COc2ccc(Cl)cc2)CC1 (configuration not stated)	-38.6%
CN(Cc1ccccc1)C(=O)CS(=O)(=O)Cc1ccc(Cl)c(Cl)c1	0.239%
Cc1ccc(-c2ncc(C(=O)NCCS(N)(=O)=O)s2)c(C)c1	-10.7%
c1cnc(N2CCCC3(CN(CC4CCOCC4)CCO3)C2)cn1 (configuration not stated)	0.37%
c1cncc(O[C@H]2CC[C@H]3[C@H]2OCCN3C2CCCC2)c1	-6.05%
CN1CC(=O)N(c2ccccc2)CC12CCN(Cc1nccs1)C2 (configuration not stated)	3.33%
c1cncc(CN2CCO[C@H]3[C@H](OCCN4CCCC4)CC[C@@H]32)c1	3.36%
Cc1nc(CN2CCC3(CCCN(Cc4ccncc4)C3)C2=O)cs1 (configuration not stated)	1.38%
Cc1cccc(CN2CCOCC3(CCN(C4CCOCC4)C3)C2)c1 (configuration not stated)	-0.819%
CN(C)C(=O)[C@H]1C[C@H]2CN(C(=O)NCC3CCCCC3)C[C@@H]1O2	-0.572%
COC1C[C@@H]2CN(C(=O)c3cc4ccc(F)cc4[nH]3)C[C@@H]2C1 (some centres not stated)	2.93%
